Reference: the M2OR odorant receptor database

What follows are compounds tested against T1, OR2M3 (Homo sapiens) (UniProt Q8NG83). Conditions: stereoisomer not certain.
T1 sequence (whole entry): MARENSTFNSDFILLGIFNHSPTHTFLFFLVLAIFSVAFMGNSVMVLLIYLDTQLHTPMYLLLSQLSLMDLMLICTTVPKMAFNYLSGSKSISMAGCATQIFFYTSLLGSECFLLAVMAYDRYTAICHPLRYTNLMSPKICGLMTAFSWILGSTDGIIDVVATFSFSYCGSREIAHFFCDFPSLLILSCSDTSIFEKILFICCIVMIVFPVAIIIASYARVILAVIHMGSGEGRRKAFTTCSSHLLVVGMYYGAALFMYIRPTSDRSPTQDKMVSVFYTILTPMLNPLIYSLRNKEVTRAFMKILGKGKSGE
Summary of the method: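 Transient luciferase assays in mammalian cell lines were common, though methods varied by source. The values come from published papers and their supplementary material, with extra details from the original authors when needed. Responsive refers to a measured signal the original authors judged statistically different from baseline, and non-responsive (inactive) to the remainder.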

SMILES	odorant receptor agonist call;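 further: active if original authors judged signal statistically different from baseline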
COC(=O)C(C)C	inactive
CCCC(O)CC(=O)OCC (stereo not drawn)	inactive
CCC(C)c1nccnc1OC (stereo not drawn)	inactive
CCCCCCCC(=O)[O-].[H+]	inactive
CCCCC=CC=CC=O	inactive
CC(C)CC=O	inactive
CCc1cccc(O)c1	inactive
COc1ccc(C)cc1O	inactive
CCC(C)COC(C)=O (stereo not drawn)	inactive
CCCC=CC=O	inactive
CCCCC(=O)OCC	inactive
CCCCCC=O	inactive
CCCC(=O)OC	inactive
COc1cccc(OC)c1O	inactive
CC(=O)C=CC1=C(C)CCCC1(C)C	inactive
CCCCCCC=CC=O	inactive
CCCCC1CCC(=O)O1 (stereo not drawn)	inactive
CCCSSSC	inactive
CC(C)c1ccc(C=O)cc1	inactive

SMILES	odorant receptor agonist call;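 further: active if original authors judged signal statistically different from baseline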
C=CC(=O)CCCCC	inactive
CC(S)C(C)CO (stereo not drawn)	active
C=Cc1ccc(O)c(OC)c1	inactive
CCc1ncc(C)nc1CC	inactive
CCCCC(=O)O	inactive
CC1=CCC(C(C)C)C=C1 (stereo not drawn)	inactive
CC(C)(S)CCOC=O	inactive
CCC=CCCC=CCO	inactive
CC(C)CCO	inactive
OCC=Cc1ccccc1	inactive
CCc1ccc(O)c(OC)c1	inactive
CCCCCCCC1CCC(=O)O1 (stereo not drawn)	inactive
Cc1ccc(O)cc1	inactive
CCOC(=O)CCC(C)C	inactive
COCCC(C)(C)S	inactive
CC(=O)c1cnccn1	inactive
CCC(C)C=O (stereo not drawn)	inactive
CCCCCc1ccccn1	inactive
SCc1cccs1	inactive
